The labels stand for the following.
B1: tRNA (parent)
chain: GUUCCGUUGGCGUAAUGGUAACGCGUCUCCCUCCUAAGGAGAAGACUGCGGGUUCGAGUCCCGUACGGAACG

This sample holds only a part of the variants without activity. A value given as a limit tells only on which side of the number the result lay.

Variants of B1 are the subject of the series. As to the kind of experiment: yeast fitness relative to wild type (ratio to wild type); higher = fitter; tRNA-Arg(CCU), competitive growth, 37 C, YPD. The procedure, abridged: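 For this measurement, the tRNA-Arg(CCU) gene was varied by chemical synthesis at a 3% per-site mutation rate across 69 sites, and each variant was placed at the native genomic locus in Saccharomyces cerevisiae. The pooled strains went through a 24-hour competition in YPD at 37°C in six parallel replicates, with amplicons from start and end populations read by 100-nucleotide paired-end sequencing. Darwinian fitness relative to wild type followed from the change in each genotype's frequency. Genotypes needed ≥ 100 starting reads, and estimates < 0.5 were set to 0.5.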
For the variant GUUCCGUUGGCGUAAUGGCAACGCGUGUCCCUCCUAAGGAGAAGAUUGCGGGUUCGAGUCCCGUACGGAACG [U19C C27G C46U], the yeast fitness is 0.673. Under GUUCCGUUGGCGUAAUGGCAACGCGCAUCGCUCCUAAGGAGAAGACUGCGGGUACAAGUCCCGUACGGAACG [U19C U26C C27A C30G U54A G56A] stands at most 0.5; under GUUCCGUUGGCGUAAUGGGUACGCGUGUCCCUCCUGAGGAGAAGACUGCGGGUUCGAGUCCCGUACGGAACG [U19G A20U C27G A36G], at most 0.5. The figure for GUUCCGUUGGCGUAAUGGGAAUGCGUCUCCCUCCUAAGGAGAAGACUGCGGAUUCGAGUCCCGUACGGAACG [U19G C22U G52A] is at most 0.5; for GUUCCGUUGGCGUAAUGGCAACGCGUCUCCCUGCUAAGGAGAAGACUGCGGGUUCGGGUCGCGUACGGGACG [U19C C33G A57G C61G A69G] it is 0.65; for GUUCCGUUGGCGUAAUGGCAACGCGUCUCCCUCCUAAGGAGAAGACUGCGGGUUCGCGUCCCGUACGGAACG [U19C A57C] it is 0.594. The figure for GUUCCGUUGGCGUAAUGGCAACGCGUCUCCCUCCUAAGGAGAAGACUGCGGGUUCGGGUCCCGUACGGAACG [U19C A57G] is 0.945. In the case of GUUCCGUUGGCGUAAUGGCAACGCGUCUCCCUGUUAAGGAGAAGACUGCGGGUACGAGUCCCGUAUGGAACG [U19C C33G C34U U54A C66U], the yeast fitness amounted to 0.524. Under GUUCCGUUGGCGUAAUGGCAACGCGUCUCCCUCCUAAGGAGAAGAGUGCGGGUUCGAGUCCCGUGCGGAACG [U19C C46G A65G] stands 0.716; under GUUCCGUUGGCGUAAUGGCAACGCGUAUCCCUCCUAAGGAGAAGAAUGCGGGUUCGAGUCCCGUACGGACCG [U19C C27A C46A A70C], at most 0.5. With GUUCCGUUGGCGUAAUGGCAACGCGUCUCCCUCCUAAGGAGAAGACUCCGGGUUCGAGUCCCGUAUGGAACG [U19C G48C C66U], the yeast fitness was 0.712. The figure for GUUCCGUUGGCGUAAUGGCAACGCAUCUCCCUCCUAAGGAGAAGACUGCGGGUUCGAGUCCCGUACGGAACG [U19C G25A] is 0.969. The figure for GUUCCGUUGGCGUAAUGGCAACGCGUCUCCGUCCUAAGGAGAAGACUGCGGGGACGUGUCCCGUACGGAACG [U19C C31G U53G U54A A57U] is 0.653; for GUUCCGUUGGCGUAAUGGCAACGCGUCUCCCUCCUAAGGAGAAGACAGCGGGUUCGCGUCCCGUACGGAACG [U19C U47A A57C] it is at most 0.5; for GUUCCGUUGGCGUAAUGGCAACGCGUCUCCCUCCUAAGGAGAAGACUGCGCGUUCGAGUCCCGUACGGAACG [U19C G51C] it is 0.519. The figure for GUUCCGUUGGCGUAAUGGGAACGCGUCUCCCUCCUAAGGAGAUGACUGCGGGUUCGAGUCCCGUAAGGAACG [U19G A43U C66A] is 0.6; for GUUCCGUUGGCGUAAUGGGUACGCGUCUCCCUCCUAAGGAGAAGACUGCGGGUUCGAGUCCCGUACGGAACG [U19G A20U] it is 0.955; for GUUCCGUUGGCGUAAUGGCAACGCGUCUCCCUCCUAACGAGAACAAUGCGGGUUCGAGUCCCGUACGGAACG [U19C G38C G44C C46A] it is 0.872. On to GUUCCGUUGGCGUAAUGGCAACGCGUCUCCCUCCUAAGGAGAAGACUGGGGGUUCGAGUCCCGUACUGAACG [U19C C49G G67U], for which the yeast fitness was determined as 0.599. Under GUUCCGUUGGCGUAAUGGCAACGCGUCUCCCUCCCAAGGAGAAGACUGUGGGUUCGAGUCGCGUACGGAACG [U19C U35C C49U C61G] stands at most 0.5.

For GUUCCGUUGGCGUAAUGGCAACGCGUCUCCCUCCUAAGGCCAAGACUGCGGGUUCGAGUCCCGUACGGAACG [U19C A40C G41C], the yeast fitness worked out at 0.594. The figure for GUUCCGUUGGCGUAAUGGCAACGCGUCUCCCUCCUAAGGAGAAGACUGGGGGUUCGAGUCCCGUACGGAACG [U19C C49G] is 1.14; for GUUCCGUUGGCGUAAUGGCAACGCGUCCCCCUCCUAAGGAGAAGACUGAGGGUUCGAGUCCCGUACGGAACG [U19C U28C C49A] it is 0.584; for GUUCCGUUGGCGUAAUGGCAACACGUCUCCCUCCUAAAGAGAAGACUGCGGGUUCGAGUCCCGUACGGAACG [U19C G23A G38A] it is 0.634.

Take GUUCCGUUGGCGUAAUGGCAACGCGUCUCCCUCCUAAGGAGAAGACUGCAGGUUAGAGUCCCGUACGGAACG [U19C G50A C55A]: the yeast fitness is at most 0.5.

Turning to GUUCCGUUGGCGUAAUGGCAACGCGUCUCCCUCCUAAGGAGAAGACUGCGGGCUCGAGUCACGUACGAAACG [U19C U53C C61A G68A], the yeast fitness is at most 0.5. Under GUUCCGUUGGCGUAAUGGCAACGCGUCUCCCUCCUAAGGGGAAGACUACGGGUUCGAGUCCCGUACGGAACG [U19C A40G G48A] stands 0.718; under GUUCCGUUGGCGUAAUGGCAACGCGUGUCUCUCCUAAGGAGAAGACUGCGGGUUCGAGUCCCGUACGGAACG [U19C C27G C30U], 0.55; under GUUCCGUUGGCGUAAUGGCAACGUGUCUCACUCCUAAGGAGAAGACUGCGGGUUCGAGUCCCGUACGGAACG [U19C C24U C30A], 0.631. The figure for GUUCCGUUGGCGUAAUGGCAACGCGUCACCCUCCUAACGAGAACAAUGCGGGUUCGAGUCCCGUACGGAACG [U19C U28A G38C G44C C46A] is 0.572; for GUUCCGUUGGCGUAAUGGCAACGCGUCUCCCUCCUAAGGAGUAGAUUGCGGGUUGGAGUCCCCUACGGAACG [U19C A42U C46U C55G G63C] it is at most 0.5; for GUUCCGUUGGCGUAAUGGCAACGCAUCUCCCUCCUAAGGAGAACACAGCGGGUUCGAGUCCCGUACGGAACG [U19C G25A G44C U47A] it is at most 0.5. The figure for GUUCCGUUGGCGUAAUGGGAAGGCGUCUCCCUCUUAAGGAGAAGACUGCGGGUUCGAGUCCCGUACGCAACG [U19G C22G C34U G68C] is at most 0.5; for GUUCCGUUGGCGUAAUGGCAACGCGUCUCCCUCCUAAGGAGAAGACUGCGGGUUCGAGUCCCGUAUGGAACG [U19C C66U] it is 0.855; for GUUCCGUUGGCGUAAUGGCAACGCGUCUCCCUCCGAAGGAGAGGACUGCGGGUUCGAGUCCCGUACGGAACG [U19C U35G A43G] it is 0.598. In the case of GUUCCGUUGGCGUAAUGGGAACGCGUCUCCCUCCUAGGGAGAAGACUGCGGGUUCGAGUCCCGUUCGGUACG [U19G A37G A65U A69U], the yeast fitness is at most 0.5. Under GUUCCGUUGGCGUAAUGGGAACGCGUCUCCCUCCUAGGGAGAAGACUGCGGGUUCGAGUCCCGUUCGGAACG [U19G A37G A65U] stands 0.61; under GUUCCGUUGGCGUAAUGGCAACGCGUCUCCCUCCUAAGGAGAAGACUGCGGGUUCGACUCUCGUAUGGAACG [U19C G58C C61U C66U], 0.529.

Source of the values: the RNAGym collection of RNA variant scans (doi:10.1126/science.aae0568).
